Laboratory results published in PubChem BioAssay AID504535 (Broad Institute, 2011).
Values joined by “and” are separate entries in the source; they are usually repeats but may differ in a detail not shown here. Equal values may be shown once. Results filed as inconclusive are left out. Active and inactive are the calls of the source.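 Rule for the calls: active = luminescence drop with fitted half-effect dose at most ten times the top tested dose, in every repeat; inconclusive = repeats disagree, flat moderate inhibition, or unreliable curve fit; inactive = every repeat flat, too weak, or signal rising.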

Tested on: HMLE_shECad viability, CellTiter-Glo luminescence, 72 h
Assay: killing of E-cadherin-knockdown HMLE cells – cell-based, CellTiter-Glo luminescence, primary HTS retest, dry powder, set 5, dose response (AID 504535)
Settings: not given
Procedure, shortened: (§1)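 Material: HMLE_shECad cells, E-cadherin-knockdown EMT-induced breast cancer stem cell model / Input: 2000 cells/well / Buffer or medium: CSC medium without serum / Timing: ~72 h compound exposure, 37 °C / Measured by: CellTiter-Glo luminescence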

Structure (SMILES) | AC50
Cc1csc(NC(=O)c2ccc(CNc3ccccc3)o2)n1 | 0.676 µM
Cc1ccc(OCc2ccc(C(=O)Nc3nc(C)cs3)o2)cc1 | 2.51 µM
Cc1csc(NC(=O)c2ccc(COc3ccccn3)o2)n1 | 17.8 µM
Cc1cc(Br)ccc1OCC(=O)N/N=C/c1ccc[nH]1 | 3.76 µM
Cc1csc(NC(=O)c2ccc(COC3CCCCC3)o2)n1 | 17 µM
O=C(Nc1nc(C(F)(F)F)cs1)c1ccc(COc2ccccc2)o1 | 13.2 µM
CC(C)c1ccc(/C=C/C(=O)N(C)C2=NCCS2)cc1 | 21.2 µM
N#Cc1ccc(/C=C/C(=O)NC2=NCCS2)cc1 | 29.2 µM
CC(C)Cc1ccc(/C=C/C(=O)NC2=NCCS2)cc1 | 0.57 µM
O=C(COc1c(Cl)cc(Cl)cc1Cl)N/N=C/c1ccc[nH]1 | 1.44 µM
COc1cccc(OCc2ccc(C(=O)Nc3nc(C)cs3)o2)c1 | 0.348 µM
Cc1csc(NC(=O)c2ccc(CCc3ccccc3)o2)n1 | 0.895 µM
Cc1cccc(OCc2ccc(C(=O)Nc3nc(C)cs3)o2)c1 | 0.259 µM and 0.332 µM
CCc1ccc(/C=C/C(=O)NC2=NCCS2)cc1 | 1.67 µM
Cc1cc(C)c(OCC(=O)N/N=C/c2ccc[nH]2)c(C)c1 | 9.43 µM
N#Cc1csc(NC(=O)c2ccc(COc3ccccc3)o2)n1 | 18.1 µM
CC(C)c1ccc(/C=C/C(=O)NC2=NCCS2)cc1 | 2.97 µM
Cc1csc(NC(=O)c2ccc(COCc3ccccc3)o2)n1 | 6.04 µM
CC(C)c1ccc(/C=C/C(=O)Nc2cncs2)cc1 | 11.4 µM

Tested on: not listed separately
Assay: as above
Settings: HMLE_shECad viability, CellTiter-Glo luminescence, 72 h; at 19.5 µM (top of the series)
Procedure, shortened: as §1

Structure (SMILES) | activity change, negative = inhibition
CNC(=O)c1csc(NC(=O)c2ccc(COc3ccccc3)o2)n1 | -8.68% (inactive)
COCc1ccc(C(=O)Nc2nc(C)cs2)o1 | 1.05% (inactive)
CC(C)NC(=O)c1ccc(COc2ccccc2)o1 | -14.2% (inactive)
O=C(Nc1nncs1)c1ccc(COc2ccccc2)o1 | -7.89% (inactive)
C/C(=C\C(=O)NC1=NCCS1)c1ccc(C)cc1 | -1.94% (inactive)
C/C(=C\C(=O)NC1=NCCS1)c1ccc(CC(C)C)cc1 | 3.46% (inactive)
Cc1csc(NCc2ccc(COc3ccccc3)o2)n1 | -11.4% (inactive)
CCN(CC)C(=O)c1ccc(COc2ccccc2)o1 | 8.61% (inactive)
Cn1c(C(=O)NC2=NCCS2)cc2ccccc21 | -9.82% (inactive)
Cc1csc(NC(=O)c2ccc(COc3cccc(S(C)(=O)=O)c3)o2)n1 | -13.6% (inactive)

Same assay, conditions: HMLE_shECad viability, CellTiter-Glo luminescence, 72 h; at 30 µM (top of the series)

Structure (SMILES) | activity change, negative = inhibition
Cc1ccc2cc(C(=O)NC3=NCCS3)n(C)c2c1 | -12.6% (inactive)
